Drawing on ChEMBL document CHEMBL1149392, “PTP-1B inhibitors: cyclopenta[d][1,2]-oxazine derivatives” (Bioorg Med Chem Lett, 2006), this text covers inhibition and IC50 for three molecules.

In experiment [1] the target is T1, Tyrosine-protein phosphatase non-receptor type 1 (Homo sapiens) (UniProt P18031).
T1 sequence (whole entry): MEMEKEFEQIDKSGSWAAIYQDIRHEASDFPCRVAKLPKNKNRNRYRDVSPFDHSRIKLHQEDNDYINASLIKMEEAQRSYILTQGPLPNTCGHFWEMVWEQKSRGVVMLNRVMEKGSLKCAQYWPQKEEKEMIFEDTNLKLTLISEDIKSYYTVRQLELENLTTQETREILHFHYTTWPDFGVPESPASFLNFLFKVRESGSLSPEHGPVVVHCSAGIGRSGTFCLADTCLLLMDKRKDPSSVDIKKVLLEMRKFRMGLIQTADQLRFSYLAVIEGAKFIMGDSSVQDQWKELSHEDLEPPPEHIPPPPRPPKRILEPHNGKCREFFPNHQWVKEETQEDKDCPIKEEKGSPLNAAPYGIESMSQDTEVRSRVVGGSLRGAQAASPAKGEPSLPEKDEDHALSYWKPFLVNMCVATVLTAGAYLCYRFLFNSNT
Put plainly: Inhibitory activity against recombinant human PTP1B at 10 uM.

The target in experiment [2] is Tyrosine-protein phosphatase YopH (Yersinia enterocolitica, UniProt P15273). Kind of experiment: Inhibitory activity against YOP protein tyrosine phosphatase. In a few lines: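 Counter-screen against Yop phosphatase within a nine-phosphatase selectivity panel. Fluorescein diphosphate substrate at 20 μM, the same level as in the PTP-1B assay. Potency is reported as IC50 (μM).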

In experiment [3] the target is Serine/threonine-protein phosphatase PP1-gamma catalytic subunit (Homo sapiens, UniProt P36873). Put plainly: Inhibitory activity against Protein phosphatase 1. Summed up:
(§1)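 Selectivity panel of nine phosphatases, each assayed with fluorescein diphosphate at the same concentration as in the PTP-1B assay (20 μM). IC50 values (μM) reported.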

The target of experiment [4] is T2, M-phase inducer phosphatase 1 (Homo sapiens, UniProt P30304).
T2 sequence (P30304 whole entry): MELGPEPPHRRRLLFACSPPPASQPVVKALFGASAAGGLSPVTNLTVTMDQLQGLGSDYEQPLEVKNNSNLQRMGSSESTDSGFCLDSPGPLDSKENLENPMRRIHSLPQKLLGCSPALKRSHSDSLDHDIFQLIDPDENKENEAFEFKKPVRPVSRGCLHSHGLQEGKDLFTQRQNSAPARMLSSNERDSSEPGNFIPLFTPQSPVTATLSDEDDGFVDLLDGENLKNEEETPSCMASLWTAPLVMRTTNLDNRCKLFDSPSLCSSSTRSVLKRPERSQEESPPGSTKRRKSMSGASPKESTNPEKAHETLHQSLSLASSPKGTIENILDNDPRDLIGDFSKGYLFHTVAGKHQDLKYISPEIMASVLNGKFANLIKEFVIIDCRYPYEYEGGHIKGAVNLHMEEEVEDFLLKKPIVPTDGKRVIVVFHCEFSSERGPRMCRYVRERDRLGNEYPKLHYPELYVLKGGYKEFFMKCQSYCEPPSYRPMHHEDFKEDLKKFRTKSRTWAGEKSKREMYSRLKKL
Put plainly: Inhibitory activity against cdc25A phosphatase. In a few lines:
as §1

Experiment [5] concerns the target T3, M-phase inducer phosphatase 2 (Homo sapiens, UniProt P30305).
T3 sequence (P30305 whole entry): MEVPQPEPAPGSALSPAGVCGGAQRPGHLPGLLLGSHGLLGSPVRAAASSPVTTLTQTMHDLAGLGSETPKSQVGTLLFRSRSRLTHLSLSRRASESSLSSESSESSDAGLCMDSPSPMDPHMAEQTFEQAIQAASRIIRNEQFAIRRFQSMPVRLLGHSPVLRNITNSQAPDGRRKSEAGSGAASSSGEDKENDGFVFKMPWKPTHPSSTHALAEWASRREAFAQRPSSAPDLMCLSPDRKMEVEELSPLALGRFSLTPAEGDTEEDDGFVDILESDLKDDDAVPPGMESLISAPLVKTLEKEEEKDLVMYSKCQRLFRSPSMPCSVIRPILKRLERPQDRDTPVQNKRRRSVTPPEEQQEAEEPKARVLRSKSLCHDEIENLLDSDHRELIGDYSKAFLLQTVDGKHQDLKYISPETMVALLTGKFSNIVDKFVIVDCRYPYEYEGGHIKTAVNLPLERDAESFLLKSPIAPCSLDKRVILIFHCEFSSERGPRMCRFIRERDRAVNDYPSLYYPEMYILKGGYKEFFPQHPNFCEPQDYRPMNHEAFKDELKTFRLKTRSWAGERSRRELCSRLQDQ
Kind of experiment: Inhibitory activity against cdc25B phosphatase. Summed up:
as §1

Experiment [6] has as its target T4, M-phase inducer phosphatase 3 (Homo sapiens, UniProt P30307).
T4 sequence (P30307 whole entry): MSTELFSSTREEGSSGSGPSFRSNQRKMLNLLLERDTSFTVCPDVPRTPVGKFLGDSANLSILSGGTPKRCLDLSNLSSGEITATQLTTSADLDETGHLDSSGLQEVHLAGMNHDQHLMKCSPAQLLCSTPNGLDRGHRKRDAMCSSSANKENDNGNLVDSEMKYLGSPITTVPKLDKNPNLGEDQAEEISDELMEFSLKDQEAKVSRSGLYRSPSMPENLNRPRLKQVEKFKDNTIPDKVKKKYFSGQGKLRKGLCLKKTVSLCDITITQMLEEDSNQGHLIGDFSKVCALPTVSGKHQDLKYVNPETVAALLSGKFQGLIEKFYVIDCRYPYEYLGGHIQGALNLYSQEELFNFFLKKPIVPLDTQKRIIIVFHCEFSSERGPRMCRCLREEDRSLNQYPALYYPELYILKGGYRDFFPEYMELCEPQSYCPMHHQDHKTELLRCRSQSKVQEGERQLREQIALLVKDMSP
Put plainly: Inhibitory activity against cdc25C phosphatase. In a few lines: as §1

Sequence of Serine/threonine-protein phosphatase PP1-gamma catalytic subunit (P36873 whole entry): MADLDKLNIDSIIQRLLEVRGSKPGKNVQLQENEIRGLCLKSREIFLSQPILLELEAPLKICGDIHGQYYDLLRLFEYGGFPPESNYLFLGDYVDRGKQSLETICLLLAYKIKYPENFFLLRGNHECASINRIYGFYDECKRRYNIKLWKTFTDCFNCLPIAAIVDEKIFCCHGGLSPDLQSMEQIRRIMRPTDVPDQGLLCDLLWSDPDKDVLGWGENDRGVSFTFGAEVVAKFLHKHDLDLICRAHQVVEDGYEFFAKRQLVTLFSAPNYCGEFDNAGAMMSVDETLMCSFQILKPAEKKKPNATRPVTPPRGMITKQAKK
Sequence of Tyrosine-protein phosphatase YopH (P15273 whole entry): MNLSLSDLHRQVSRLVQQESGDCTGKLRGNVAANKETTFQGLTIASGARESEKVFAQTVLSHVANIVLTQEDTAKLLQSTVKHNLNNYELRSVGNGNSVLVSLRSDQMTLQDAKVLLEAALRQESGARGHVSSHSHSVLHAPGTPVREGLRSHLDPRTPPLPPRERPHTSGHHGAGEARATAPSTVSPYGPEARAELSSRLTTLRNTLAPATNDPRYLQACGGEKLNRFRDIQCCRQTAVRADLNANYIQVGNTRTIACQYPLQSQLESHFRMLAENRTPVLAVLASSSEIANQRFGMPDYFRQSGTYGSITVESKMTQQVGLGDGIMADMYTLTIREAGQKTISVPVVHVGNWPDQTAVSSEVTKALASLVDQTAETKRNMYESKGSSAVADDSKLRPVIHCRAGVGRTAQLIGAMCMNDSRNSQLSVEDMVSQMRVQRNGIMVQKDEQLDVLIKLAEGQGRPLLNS

What is called inhibition is the drop in the measured response relative to a control, in per cent. One may read the IC50 as the concentration at which inhibition is half-maximal. High values mean a need for much substance, low ones inhibition by little substance. Take `NCc1ccc(C(=O)c2ccc3c(-c4ccc(OCC(=O)O)cc4)nocc2-3)cc1`: in experiment [1], the inhibition stood at 97.2%. For the same molecule, the IC50 in experiment [2] is 1.19 µM; in experiment [3] it was 1.3 µM; in experiment [4], 10 µM; in experiment [5] it was 10 µM; in experiment [6] it was above 10 µM.

For the molecule `CCCCCCCCCCCCCCc1ccc(C(=O)c2ccc3c(-c4ccc(OCC(=O)O)cc4)nocc2-3)cc1`, in experiment [1], the inhibition was found to be 101%. The IC50 in experiment [2] amounted to 0.55 µM; in experiment [3] it was 0.22 µM; in experiment [4] it was 1.33 µM; in experiment [5], 0.12 µM; in experiment [6], 2.27 µM.

As to `COc1ccc(C(=O)c2ccc3c(-c4ccc(OCC(=O)O)cc4)nocc2-3)cc1`, the inhibition in experiment [1] came out at 81.5%. Besides, the IC50 in experiment [2] is 5.71 µM; in experiment [3], 35.2 µM; in experiment [4], 73.3 µM; in experiment [5] it was 16.1 µM; in experiment [6] it was 61.7 µM.
